An excerpt weighted towards active compounds, which were near 1.8% of everything screened.
MBD2 DNA inh: inhibitors of MBD2 binding to methylated DNA, primary screen, biochemical, TR-FRET, DNA-binding domain, human; AID 686964, 2013; inhibition, % at 4.4 µM; 370,000 compounds, 0.31% hits; MBD2 binding to methylated oligonucleotide; in the data active = inhibition above about 13%
LEDGF integ inh: blockers of LEDGF/p75-dependent integrase strand transfer – biochemical, TR-FRET, high throughput, primary screen. TR-FRET IN-LEDGF/p75 DNA integration, Eu/Cy5. inhibition, % at 3.7 µM. 370,000 compounds, 0.64% hits;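 active = inhibition above the screen-wide mean plus 3 SD, cut at about 13% in these data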;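 also: signal is the Cy5 over europium emission ratio at 671 and 618 nm; 0% = plate median of compound wells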
TDP2 absorb: human TDP2 enzyme inhibitors, primary screen, biochemical, epi absorbance, recombinant enzyme | AID 720702, 2013 | inhibition, % at 12.8 µM | T5PNP hydrolysis, p-nitrophenol absorbance 415 nm | Tyrosyl-DNA phosphodiesterase 2 (Homo sapiens), O95551 | 370,000 compounds, 0.34% hits;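 active = inhibition above the mean of all tested compounds plus 3 SD, set per campaign, cut at about 25% in these data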;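 also: 0% = DMSO with enzyme and 100% = buffer with substrate but no TDP2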
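Material: recombinant human TDP2; quantity: TDP2 enzyme at 120 nM final; medium: Tris-HCl pH 7.5 with MgCl2; compound: single concentration, 12.8 µM nominal, with 1% DMSO; incubation: 2 h enzyme incubation at 37 °C; signal: epi absorbance; measure: percent inhibition; benchmarks: high control without enzyme, low control DMSO plus TDP2; repeats: singlicate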
UHRF1 MBD2 ctr: UHRF1 methylated DNA binding inhibitors, primary screen, counter-screen for MBD2 inhibitor project, biochemical, TR-FRET, human UHRF1, single concentration; E3 ubiquitin-protein ligase UHRF1 (Homo sapiens), Q96T88; 370,000 compounds, 0.75% hits; UHRF1 binding to methylated oligo; inhibition, % at 4.4 µM; AID 687016, 2013; in the data active = inhibition above about 21%;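 also: UHRF1 SRA domain binding a hemimethylated CpG hairpin DNA probe; 0% = median of test compound wells and 100% = reference inhibitor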
NSD2 inh: NSD2 histone methyltransferase inhibitors, primary screen, biochemical, AlphaScreen, single concentration, set 2. 310,000 compounds, 0.54% hits. NSD2 peptide methylation, 120 min. Histone-lysine N-methyltransferase NSD2 (Homo sapiens), O96028. inhibition, % at 12.5 µM. AID 743445, 2014; in the data active = inhibition above about 50%
CASP6 VEID inh: human caspase-6 inhibitors, primary screen, biochemical, VEID-R110 fluorescence, single point, set 2; purified caspase-6, Z-VEID-R110 cleavage fluorescence; inhibition, % at 12.5 µM; 350,000 compounds, 0.53% hits;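 active = mean inhibition across replicates at least about 35%, with every replicate also reaching that limit, limit read from the data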;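 also: 0% = median of neutral control wells and 100% = no fluorescence left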
IN multimer up: HIV-1 IN multimer formation enhancers, counter-screen for LEDGF/p75 integration inhibitor project, biochemical, TR-FRET. activation, % at 7.7 µM. shares compounds with LEDGF integ inh. AID 1053131, 2014. TR-FRET HIV-1 integrase multimerization. 2,000 compounds, 17% hits; in the data active = activation above about 8.9%
TRFRET interf: TR-FRET optical interference artefacts, confirmation, artefact control for LEDGF/p75-dependent integration inhibitor project, biochemical, HIV-1 IN multimerization; AID 1053135, 2014; inhibition, % at 7.7 µM; TR-FRET optical interference counterscreen; 2,000 tested, under 10 active; shares compounds with LEDGF integ inh;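 active = inhibition above the mean over all tested compounds plus 3 SD, which no compound reached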;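 also: 0% = integrase with antibodies and DMSO and 100% = antibodies without integrase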
IN-LEDGF confirm: inhibitors of HIV-1 IN-LEDGF/p75 DNA integration, confirmation, biochemical, TR-FRET; inhibition, % at 3.7 µM; 2,000 compounds, 36% hits; shares compounds with LEDGF integ inh; TR-FRET LEDGF/p75-dependent HIV-1 integration; AID 1053136, 2014; in the data active = inhibition above about 14%
Numbers without * were called inactive; · = no result given; ! = not active in a repeat.

SMILES	MBD2 DNA inh	LEDGF integ inh	TDP2 absorb	UHRF1 MBD2 ctr	NSD2 inh	CASP6 VEID inh	IN multimer up	TRFRET interf	IN-LEDGF confirm
C[C@@H]1CCCCO[C@H](CN(C)S(=O)(=O)c2ccc(Cl)cc2)[C@@H](C)CN([C@H](C)CO)C(=O)c2cc(NC(=O)Nc3ccccc3)ccc2O1	·	·	·	·	·	-4	·	·	·
CC1CCN(C(=O)c2ccc3c(c2NCCO)C(=O)c2ccccc2C3=O)CC1	-27	-1	-9	-20	·	·	·	·	·
COc1cccc(Nc2nc(C(N)CC(C)C)cs2)n1 (stereo not drawn)	0	14*	0	-1	8	2	-1	3	5
CCOC(=O)c1cc(CNC(=O)c2c(C)oc3c2CCCC3)c(C)o1	-2	-2	-14	1	4	6	·	·	·
CCOC(=O)C(C)Sc1ccc2nnc(-c3ccc(F)cc3)n2n1 (stereo not drawn)	-2	15*	-4	-1	-5	·	4	-19	3
CCCC(=O)Oc1ccc(N(C(=O)CCC)S(=O)(=O)c2cccs2)cc1	9	4	-1	9	-10	3	·	·	·
O=C(O)C1Nc2c(O)cccc2C2C=CCC12 (stereo not drawn)	37*	70*	20	74*	26	92*	8.9*	-30	77*
CC1=N/C(=C/c2ccco2)C(=O)O1	4	13*	14	10	119*	35	10*	-52	54*
CCOc1cc(CNc2ccc(N3CCOCC3)cc2)cc(Br)c1OCC	-7	15*	16	-1	21	·	2	-8	-4
COC(=O)[C@H](CC(C)C)N(CCc1cn(CC2CCCCC2)nn1)S(=O)(=O)c1ccc(F)cc1Br	5	-1	3	2	·	·	·	·	·
CCCN(C)C[C@@H]1Oc2cc(C#CC(C)(C)O)ccc2S(=O)(=O)N([C@@H](C)CO)C[C@@H]1C	·	·	·	·	·	-2	·	·	·
Cc1ccc(C(=O)Nc2ccc(NC(=O)c3ccc(C)o3)cc2)o1	1	-2	6	1	1	1	·	·	·
CCN(CC)c1ccc(N=Cc2ccc([N+](=O)[O-])o2)cc1	10	41*	-2	25*	34	16	7	-36	18*
O=C(CN1CCN(c2ccc(Cl)cc2)CC1)Nc1cccc(F)c1	-3	32*	-6	-1	·	·	0	-1	-4
Cc1cccc(-c2ccc([C@@H]3[C@H](CO)N4CCCCN(S(=O)(=O)c5cccs5)C[C@@H]34)cc2)c1	·	·	·	·	·	-4	·	·	·
C[C@H](CO)N1C[C@H](C)[C@@H](CN(C)S(=O)(=O)c2ccc(C(F)(F)F)cc2)OCc2ccccc2-c2ccccc2C1=O	·	·	·	·	·	1	·	·	·
O=C(NCc1ccco1)c1c2c(nc3ccccc13)CCC2	8	28*	13	18	-3	·	4	-18	24*
Cc1cc(=O)oc2cc3c(cc12)OCCO3	1	29*	2	-1	2	·	-4	13	0
Cc1ccc(S(=O)(=O)Nc2cccc3c2O[C@H](CN(C)Cc2ccc(C(F)(F)F)cc2)[C@@H](C)CN([C@@H](C)CO)C3=O)cc1	·	·	·	·	·	2	·	·	·
Cc1ccc(C)c(N=Cc2cc3c(cc2[N+](=O)[O-])OCO3)c1	9	40*	10	38*	2	-3	0	-2	4
O=C(C[C@@H]1CC[C@@H]2[C@H](COC[C@@H](O)CN2C(=O)c2ccccc2)O1)N1CCOCC1	·	·	·	·	·	0	·	·	·
CC(=O)NNC(=O)c1sc(=S)n(C)c1C	1	22*	-10	3	-2	-4	1	-5	1
CCCC(=O)Nc1ccc2c(c1)C(=O)N(C)C[C@H](OC)[C@@H](C)CN(C(=O)C1CCCC1)[C@H](C)CO2	·	·	·	·	·	2	·	·	·
CC(C(=O)N(C)C1CCS(=O)(=O)C1)N1C(=O)/C(=C/c2ccco2)SC1=S (stereo not drawn)	-2	30*	-7	13	26	45*	2	-8	15*
CC(=O)Nc1ccc2c(c1)C(=O)N(C)[C@H]1CC[C@H](CC(=O)NCc3ccccc3)O[C@@H]1CO2	·	·	·	·	·	0	·	·	·
SMILES	MBD2 DNA inh	LEDGF integ inh	TDP2 absorb	UHRF1 MBD2 ctr	NSD2 inh	CASP6 VEID inh	IN multimer up	TRFRET interf	IN-LEDGF confirm
CN(C)CCCNC(=O)C[C@H]1CC[C@@H]2[C@H](COC[C@H](O)CN2Cc2cccc(F)c2)O1	·	·	·	·	·	1	·	·	·
COCCCN1C(=O)C(=O)/C(=C(/O)c2ccccc2)C1c1ccc2c(c1)OCO2 (stereo not drawn)	0	30*	-8	-6	1	·	-1	4	3
CCN(CC)CCNC(=O)c1ccc(N2CCCCC2)c(NS(=O)(=O)c2ccc(C)cc2)c1	4	-6	5	8	28	·	·	·	·
CC(=C/C(=O)O)/C=C/c1ccc(Cl)o1	8	13*	-3	32*	·	·	5	-27	54*
O=C(Cc1ccccc1)NNC(=O)c1cccs1	7	0	0	10	-22	·	·	·	·
CCCN(CCC)C(=S)NC(=O)c1ccc(-c2ccccc2)cc1	2	26*	-2	0	-3	·	1	-7	35*

Screens as filed in PubChem BioAssay.
